Measurements pooled from the literature.
Target: Serine/threonine-protein kinase mTOR (MTOR, Homo sapiens, UniProt P42345)

| SMILES | assay | setting | endpoint | value |
| --- | --- | --- | --- | --- |
| Cc1ccc(C(=O)NCc2ccsc2)cc1C#Cc1cn(C(C)C)c2ncnc(N)c12 | enzyme activity, inhibitor | 1 µM | activity vs control | 105% |
| C=CC(=O)Nc1cc(Nc2nccc(Nc3cc(Cl)c(F)cc3C(C)(C)O)n2)c(OC)cc1N1CC[C@@H](N(C)C)C1 | enzyme activity, inhibitor | 1 µM | inhibition | 6% |
| COCCOc1nc(-c2ccc(Cl)nc2)nc2c1CN(C(=O)c1ncn3ccccc13)CC2 | cell-free assay, competition with immobilised ligand | 0.1 µM | remaining binding | 97% |
| Cc1cc(NC(=O)c2cccc3cc(-c4cccc5[nH]nc(N)c45)ccc23)ccc1F | enzyme activity, inhibitor | 0.1 µM | activity vs control | 92% |
| CC(C)(C)c1nc2c(s1)c1nc(N)ncc1c1ccc(NS(=O)(=O)c3c(F)cccc3F)c(F)c12 | enzyme activity, inhibitor, radiometric | 1 µM | remaining activity | 103% |
| COc1cc2ncnc(Nc3ccc(Oc4ccccc4)cc3C)c2cc1OC | enzyme activity, inhibitor | 1 µM | inhibition | 1% |
| CNCc1ccc(-c2cc(-c3nc(-c4ccc(S(=O)(=O)C(C)C)cc4)cnc3N)on2)cc1 | enzyme activity, inhibitor | 0.4 µM | inhibition | 0% |
| CCN(CC)c1ccc(C2=NNC(=O)CC2C)cc1[N+](=O)[O-] (centres unmarked) | enzyme activity, inhibitor | 10 µM | remaining activity | 110% |
| CCCS(=O)(=O)Nc1ccc(F)c(C(=O)c2c[nH]c3ncc(-c4ccc(Cl)cc4)cc23)c1F | enzyme activity, inhibitor | 1 µM | inhibition | < 10% |
| C[C@@H](c1cccc(C#N)c1)n1cc(Cl)cc(C(N)=O)c1=N | cell-free assay, competition with immobilised ligand | 1 µM | remaining binding | 96% |
| CN(c1nccc(-c2cnn3ncccc23)n1)C1CC1 | cell-free assay | 1 µM | remaining signal | 100% |
| CS(=O)(=O)NCC[C@H](NC(=O)c1cncc2c1cnn2-c1ccc(F)cc1)c1ccnc(S(C)(=O)=O)c1 | cell-free assay, competition with immobilised ligand | 1 µM | remaining binding | 88% |
| CS(=O)(=O)Nc1cccc(-c2csc(NC(=O)CSc3nc4nccnc4c(=O)n3CCc3ccccc3)n2)c1 | enzyme activity, inhibitor | 10 µM | inhibition | 1% |
| COc1ccc2c(c1)O[C@@H](c1ccc(OC)c(OC)c1)C[C@H]2NC(=O)C1(c2ccc3c(c2)OC(F)(F)O3)CC1 | cell-free assay, competition with immobilised ligand | 1 µM | remaining binding | 100% |
| COc1cc(Cl)c(C(=O)N[C@@H](CN[C@H]2CC[C@@H](N)CC2)Cc2ccc(C#N)cc2)cc1-c1ccc(CN[C@H](C)c2ccc(C)cc2)o1 | enzyme activity, inhibitor | 1 µM | remaining activity | 98% |
| O=C(CSc1nc2nccnc2c(=O)n1CCc1ccccc1)Nc1ccccc1 | enzyme activity, inhibitor | 10 µM | inhibition | 31% |
| CN([C@@H]1CCc2c(CC(=O)O)c3ccccc3n2C1)S(=O)(=O)c1ccc(F)cc1 | cell-free assay, competition with immobilised ligand | 1 µM | remaining binding | 100% |
